The values that follow come from ChEMBL document CHEMBL1138483, “Toward second generation hepatitis C virus NS3 serine protease inhibitors: discovery of novel P4 modified analogues with improved potency and pharmacokinetic profile” (J Med Chem, 2009).

Series [1] in a line: Binding affinity to HCV NS3 protease by spectrophotometry. Set-up: species or system Hepacivirus hominis.
The subject of another series is Hepatitis C virus. The experiment in a line: Antiviral activity against HCV replication in human hepatoma cells by replicon assay. In kind it is functional, Hepacivirus hominis.
The nature of series [2]: AUC in po dosed rat. In kind it is ADME, organism-based. The conditions noted are these: plasma.
Series [3] is described as follows: Drug level in rat liver at 10 mg/kg, po after 6 hrs. The class given is ADME, organism-based. Set-up: dose 10 mg/kg, route oral. The conditions noted are these: read-out: Drug uptake. The procedure, abridged: (§1)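 Oral dosing in rats at 10 mpk as a suspension in 0.4% HPMC; liver concentration measured in ng/g tissue at 1 h or 6 h after dosing.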
Series [4] can be described thus: AUC (0 to 24 hrs) in rat at 10 mg/kg, po. The class given is ADME, organism-based. Set-up: time < 24 hr, dose 10 mg/kg, route oral. The following applies: plasma.
Series [5] in a line: Bioavailability in rat at 10 mg/kg, po. In kind it is ADME, organism-based. The following applies: in vivo.
In the next series the test system is Rattus norvegicus. The experiment in a line: AUC in rat at 10 mg/kg, po. The following applies: in vivo. The class given is ADME, organism-based, Plasma. Set-up: dose 10 mg/kg, route oral.
A short description of series [6]: Drug level in rat liver at 10 mg/kg, po after 1 hr. The class given is ADME, organism-based. Set-up: dose 10 mg/kg, route oral. The conditions noted are these: read-out: Drug uptake. The procedure, abridged: as §1

For orientation: Ki means a measure of affinity in units of concentration, obtained from inhibition or displacement. A low value points to a stronger hold on the target. One may read the EC90 as the point of the concentration-response curve where the effect stands at 90%. Usually AUC stands for the area under the concentration-time curve, a measure of exposure. The AUC(0-t) is the area under the concentration-time curve up to a stated or last time point. Higher therefore signals more exposure. Usually bioavailability stands for dose-corrected exposure relative to a reference, in per cent. Higher therefore signals good availability.

The structures appear in SMILES notation.

`COC[C@@H](NC(=O)N[C@H](C(=O)N1C[C@H]2[C@@H]([C@H]1C(=O)NC(CC1CCC1)C(=O)C(N)=O)C2(C)C)C1Cc2ccccc2C1)C(C)(C)C` (some centres not stated): the Ki in series [1] amounted to 0.015 µM. This compound also had an EC90 in the series on Hepatitis C virus of 0.2 µM. Further, the area under the curve (AUC) in series [2] worked out at 0.1 µM·h.
`C#CCCC(NC(=O)[C@@H]1[C@@H]2[C@H](CN1C(=O)[C@@H](NC(=O)N[C@H](COC(=O)NCC)C(C)(C)C)C1(C)CCCCC1)C2(C)C)C(=O)C(=O)NCC=C` (some centres not stated) came in with a Ki in series [1] of 0.009 µM. Further, the concentration at 6 h in series [3] turned out to be 1110 ng/g. Moreover, in series [4], the exposure AUC(0-t) at 24 h stood at 26 µM·h. The EC90 in the series with Hepatitis C virus is 0.15 µM. The bioavailability in series [5] was determined as 43%.
In turn, `CCNC(=O)OC[C@@H](NC(=O)N[C@H](C(=O)N1C[C@H]2[C@@H]([C@H]1C(=O)NC(CC1CCC1)C(=O)C(N)=O)C2(C)C)C1Cc2ccccc2C1)C(C)(C)C` (some centres not stated) showed an AUC in the series with Rattus norvegicus of 0.3 µM·h. Besides, the concentration at 1 h in series [6] amounted to 244 ng/g. Further, in series [1], the Ki was found to be 0.007 µM. This compound registered an EC90 with Hepatitis C virus of 0.1 µM.
